# Source: ChEMBL document CHEMBL4689842, “EUbOPEN Chemogenomics Library wave 1” (2021)
# Test system: HEK-293T
# Test: Multiplex assay against HEK293T;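 as to Population Tubulin-Different-Phenotype (%): share of the cells with healthy nuclei that show this phenotype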
# Assay type: toxicity, cell-based
# Conditions: human
# Summary of the method: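 Live cells were stained at seeding with Hoechst33342, BioTracker Green Microtubule Cytoskeleton Dye, MitoTracker Red and Annexin V Alexa Fluor 680, then imaged on a CQ1 microscope at 37°C and 5% CO2 after compound addition. CellPathfinder machine-learning gating split cells into Hoechst high-intensity objects or normal cells. Normal cells were split into healthy, pyknosed or fragmented nuclei, and pyknosed cells into mitotic or apoptotic. Tubulin, mitochondrial-mass and membrane-permeability phenotypes are per cents of healthy-nucleus cells.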
# [1] = 12 h, 1 µM, compound concentration 1 uM, replicate 1
# [2] = 12 h, 1 µM, compound concentration 1 uM, replicate 2
# [3] = 12 h, 10 µM, compound concentration 10 uM, replicate 1
# [4] = 12 h, 10 µM, compound concentration 10 uM, replicate 2
# [5] = 24 h, 1 µM, compound concentration 1 uM, replicate 1
# [6] = 24 h, 1 µM, compound concentration 1 uM, replicate 2
# [7] = 24 h, 10 µM, compound concentration 10 uM, replicate 1
# [8] = 24 h, 10 µM, compound concentration 10 uM, replicate 2
# [9] = 48 h, 1 µM, compound concentration 1 uM, replicate 1
# [10] = 48 h, 1 µM, compound concentration 1 uM, replicate 2
# [11] = 48 h, 10 µM, compound concentration 10 uM, replicate 1
# [12] = 48 h, 10 µM, compound concentration 10 uM, replicate 2
compound,measurement,setting,value
CC(C)CC(=O)Nc1[nH]nc2c1CN(C(=O)C1CCN(C)CC1)C2(C)C [PHA-793887],Population Apoptotic (%),[1],21%
same,Population Fragmented Nuclei (%),[1],10%
same,Population Healthy Nuclei (%),[1],72%
same,Population Hoechst High Intensity Objects (%),[1],8%
same,Population Membrane Permeable-Phenotype (%),[1],5%
same,Population Mitochondria Different-Phenotype (%),[1],4%
same,Population Mitotic Cells (%),[1],78%
same,Population Normal (%),[1],91%
same,Population Pyknosed Nuclei (%),[1],17%
same,Population Tubulin-Different-Phenotype (%),[1],2%
same,Total Cell Count,[1],604
same,Population Apoptotic (%),[2],20%
same,Population Fragmented Nuclei (%),[2],9%
same,Population Healthy Nuclei (%),[2],87%
same,Population Hoechst High Intensity Objects (%),[2],2%
same,Population Membrane Permeable-Phenotype (%),[2],1%
same,Population Mitochondria Different-Phenotype (%),[2],6%
same,Population Mitotic Cells (%),[2],80%
same,Population Normal (%),[2],97%
same,Population Pyknosed Nuclei (%),[2],3%
same,Population Tubulin-Different-Phenotype (%),[2],4%
same,Total Cell Count,[2],1420
same,Population Apoptotic (%),[3],21%
same,Population Fragmented Nuclei (%),[3],13%
same,Population Healthy Nuclei (%),[3],69%
same,Population Hoechst High Intensity Objects (%),[3],12%
same,Population Membrane Permeable-Phenotype (%),[3],2%
same,Population Mitochondria Different-Phenotype (%),[3],7%
same,Population Mitotic Cells (%),[3],78%
same,Population Normal (%),[3],87%
same,Population Pyknosed Nuclei (%),[3],16%
same,Population Tubulin-Different-Phenotype (%),[3],3%
same,Total Cell Count,[3],585
same,Population Apoptotic (%),[4],25%
same,Population Fragmented Nuclei (%),[4],7%
same,Population Healthy Nuclei (%),[4],89%
same,Population Hoechst High Intensity Objects (%),[4],5%
same,Population Membrane Permeable-Phenotype (%),[4],0%
same,Population Mitotic Cells (%),[4],74%
same,Population Normal (%),[4],94%
same,Population Pyknosed Nuclei (%),[4],2%
same,Population Tubulin-Different-Phenotype (%),[4],2%
same,Total Cell Count,[4],1190
same,Population Apoptotic (%),[5],27%
same,Population Fragmented Nuclei (%),[5],9%
same,Population Healthy Nuclei (%),[5],81%
same,Population Hoechst High Intensity Objects (%),[5],4%
same,Population Membrane Permeable-Phenotype (%),[5],7%
same,Population Mitochondria Different-Phenotype (%),[5],3%
same,Population Mitotic Cells (%),[5],72%
same,Population Normal (%),[5],95%
same,Population Pyknosed Nuclei (%),[5],9%
same,Population Tubulin-Different-Phenotype (%),[5],4%
same,Total Cell Count,[5],638
same,Population Apoptotic (%),[6],11%
same,Population Fragmented Nuclei (%),[6],23%
same,Population Healthy Nuclei (%),[6],72%
same,Population Hoechst High Intensity Objects (%),[6],3%
same,Population Membrane Permeable-Phenotype (%),[6],2%
same,Population Mitochondria Different-Phenotype (%),[6],2%
same,Population Mitotic Cells (%),[6],88%
same,Population Normal (%),[6],96%
same,Population Pyknosed Nuclei (%),[6],3%
same,Population Tubulin-Different-Phenotype (%),[6],6%
same,Total Cell Count,[6],1935
same,Population Apoptotic (%),[7],25%
same,Population Fragmented Nuclei (%),[7],13%
same,Population Healthy Nuclei (%),[7],70%
same,Population Hoechst High Intensity Objects (%),[7],15%
same,Population Membrane Permeable-Phenotype (%),[7],4%
same,Population Mitochondria Different-Phenotype (%),[7],7%
same,Population Mitotic Cells (%),[7],75%
same,Population Normal (%),[7],84%
same,Population Pyknosed Nuclei (%),[7],15%
same,Population Tubulin-Different-Phenotype (%),[7],8%
same,Total Cell Count,[7],545
same,Population Apoptotic (%),[8],36%
same,Population Fragmented Nuclei (%),[8],11%
same,Population Healthy Nuclei (%),[8],86%
same,Population Hoechst High Intensity Objects (%),[8],4%
same,Population Membrane Permeable-Phenotype (%),[8],1%
same,Population Mitotic Cells (%),[8],63%
same,Population Normal (%),[8],95%
same,Population Pyknosed Nuclei (%),[8],2%
same,Population Tubulin-Different-Phenotype (%),[8],4%
same,Total Cell Count,[8],1297
Cc1ccc(C)c(Oc2ccncc2C(=O)N2CCN(C3CC3)c3ccccc32)c1,Population Apoptotic (%),[1],43%
same,Population Healthy Nuclei (%),[1],48%
same,Population Mitotic Cells (%),[1],56%
same,Population Normal (%),[1],91%
same,Population Pyknosed Nuclei (%),[1],44%
same,Total Cell Count,[1],385
same,Population Apoptotic (%),[2],16%
same,Population Healthy Nuclei (%),[2],42%
same,Population Mitotic Cells (%),[2],83%
same,Population Normal (%),[2],96%
same,Population Pyknosed Nuclei (%),[2],54%
same,Total Cell Count,[2],221
same,Population Apoptotic (%),[3],88%
same,Population Healthy Nuclei (%),[3],23%
same,Population Mitotic Cells (%),[3],11%
same,Population Normal (%),[3],78%
same,Population Pyknosed Nuclei (%),[3],62%
same,Total Cell Count,[3],200
same,Population Apoptotic (%),[4],56%
same,Population Healthy Nuclei (%),[4],14%
same,Population Mitotic Cells (%),[4],43%
same,Population Normal (%),[4],93%
same,Population Pyknosed Nuclei (%),[4],77%
same,Total Cell Count,[4],112
same,Population Apoptotic (%),[5],46%
same,Population Healthy Nuclei (%),[5],52%
same,Population Mitotic Cells (%),[5],53%
same,Population Normal (%),[5],89%
same,Population Pyknosed Nuclei (%),[5],38%
same,Total Cell Count,[5],403
same,Population Apoptotic (%),[6],11%
same,Population Healthy Nuclei (%),[6],53%
same,Population Mitotic Cells (%),[6],88%
same,Population Normal (%),[6],98%
same,Population Pyknosed Nuclei (%),[6],40%
same,Total Cell Count,[6],272
same,Population Apoptotic (%),[7],89%
same,Population Healthy Nuclei (%),[7],29%
same,Population Mitotic Cells (%),[7],10%
same,Population Normal (%),[7],82%
same,Population Pyknosed Nuclei (%),[7],53%
same,Total Cell Count,[7],213
same,Population Apoptotic (%),[8],68%
same,Population Healthy Nuclei (%),[8],24%
same,Population Mitotic Cells (%),[8],31%
same,Population Normal (%),[8],91%
same,Population Pyknosed Nuclei (%),[8],63%
same,Total Cell Count,[8],127
same,Population Apoptotic (%),[9],41%
same,Population Healthy Nuclei (%),[9],63%
same,Population Mitotic Cells (%),[9],58%
same,Population Normal (%),[9],91%
same,Population Pyknosed Nuclei (%),[9],26%
same,Total Cell Count,[9],567
same,Population Apoptotic (%),[10],18%
same,Population Healthy Nuclei (%),[10],77%
same,Population Mitotic Cells (%),[10],81%
same,Population Normal (%),[10],97%
same,Population Pyknosed Nuclei (%),[10],18%
same,Total Cell Count,[10],425
same,Population Apoptotic (%),[11],84%
same,Population Healthy Nuclei (%),[11],40%
same,Population Mitotic Cells (%),[11],15%
same,Population Normal (%),[11],84%
same,Total Cell Count,[11],206
same,Population Apoptotic (%),[12],76%
same,Population Healthy Nuclei (%),[12],48%
same,Population Mitotic Cells (%),[12],23%
same,Population Normal (%),[12],90%
same,Population Pyknosed Nuclei (%),[12],45%
same,Total Cell Count,[12],127
